# An excerpt weighted towards active compounds, which were near 1.3% of everything screened.
# Diaphorase inh = diaphorase inhibitors and chemical oxidizers, primary screen, counter-screen for diaphorase-coupled primary assays, biochemical, uHTS, resorufin fluorescence | diaphorase resazurin-to-resorufin fluorescence, NADH, 16 min; bacterial (C. kluyveri) enzyme, not human | actives 0.69% (n = 190,000) | inhibition, % at 20 µM | AID 1217, 2008;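 active means primary screen inhibition at 20 µM above a set limit, cut at about 50% in these data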;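 further: plate controls were DMSO with full reaction for no effect and wells lacking NADH for full effect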
#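 Test system: Clostridium kluyveri diaphorase enzyme / Quantity: diaphorase at 0.14 U/mL in enzyme working solution / Incubation: 16-min room-temperature incubation before reading / Benchmarks: NADH-free wells as positive control, DMSO-only neutral wells / Signal: resorufin fluorescence 544/590 nm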
# PfG6PD inh = PfG6PD enzyme inhibitors, primary screen, biochemical, fluorescence intensity, uHTS. PfGluPho enzyme, NADPH resazurin-diaphorase fluorescence. inhibition, % at 20 µM. actives 0.78% (n = 350,000). glucose-6-phosphate dehydrogenase-6-phosphogluconolactonase (Plasmodium falciparum 3D7). AID 504690, 2011;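 active means inhibition reaching at least a set limit at 20 µM in the primary screen, cut at about 59% in these data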;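 further: 0% = DMSO wells with substrate and 100% = DMSO wells lacking glucose-6-phosphate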
# G6PDH CS = L. mesenteroides G6PDH inhibitors, counter-screen for G6PDH-coupled screening assays, biochemical, Leuconostoc mesenteroides enzyme; actives 0.12% (n = 200,000); glucose-6-phosphate dehydrogenase [Leuconostoc mesenteroides]; AID 1020, 2008; inhibition, % at 5 µM; Purified L. mesenteroides G6PDH, diaphorase/resazurin coupled fluorescence, 45 min; in the data active means inhibition above about 50%
# Tb hexokinase = Trypanosoma brucei hexokinase 1 inhibitors, primary screen, biochemical, G6PDH-coupled NADH absorbance, MLSCN library. actives 0.11% (n = 220,000). inhibition, % at 10 µM. hexokinase 1 [Trypanosoma brucei]. recombinant TbHK1, G6PDH-coupled NADH A340. AID 1430, 2008;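 active means inhibition of 50% or more in the single-dose primary screen; inactive means inhibition below 50%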
# HKDC1 inhibitor = HKDC1 hexokinase inhibitors, primary screen, biochemical, fluorescence, uHTS | Q2TB90 | recombinant HKDC1, G6PDH/diaphorase resazurin coupled fluorescence | inhibition, % at 20 µM | actives 0.16% (n = 340,000) | AID 493160, 2011;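 active means inhibition above about 35% when tested at 20 µM, limit read from the data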;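 further: plate controls were DMSO wells with enzyme for no effect and DMSO wells lacking enzyme for full effect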
# Target sequence (Q2TB90 whole entry, looked up): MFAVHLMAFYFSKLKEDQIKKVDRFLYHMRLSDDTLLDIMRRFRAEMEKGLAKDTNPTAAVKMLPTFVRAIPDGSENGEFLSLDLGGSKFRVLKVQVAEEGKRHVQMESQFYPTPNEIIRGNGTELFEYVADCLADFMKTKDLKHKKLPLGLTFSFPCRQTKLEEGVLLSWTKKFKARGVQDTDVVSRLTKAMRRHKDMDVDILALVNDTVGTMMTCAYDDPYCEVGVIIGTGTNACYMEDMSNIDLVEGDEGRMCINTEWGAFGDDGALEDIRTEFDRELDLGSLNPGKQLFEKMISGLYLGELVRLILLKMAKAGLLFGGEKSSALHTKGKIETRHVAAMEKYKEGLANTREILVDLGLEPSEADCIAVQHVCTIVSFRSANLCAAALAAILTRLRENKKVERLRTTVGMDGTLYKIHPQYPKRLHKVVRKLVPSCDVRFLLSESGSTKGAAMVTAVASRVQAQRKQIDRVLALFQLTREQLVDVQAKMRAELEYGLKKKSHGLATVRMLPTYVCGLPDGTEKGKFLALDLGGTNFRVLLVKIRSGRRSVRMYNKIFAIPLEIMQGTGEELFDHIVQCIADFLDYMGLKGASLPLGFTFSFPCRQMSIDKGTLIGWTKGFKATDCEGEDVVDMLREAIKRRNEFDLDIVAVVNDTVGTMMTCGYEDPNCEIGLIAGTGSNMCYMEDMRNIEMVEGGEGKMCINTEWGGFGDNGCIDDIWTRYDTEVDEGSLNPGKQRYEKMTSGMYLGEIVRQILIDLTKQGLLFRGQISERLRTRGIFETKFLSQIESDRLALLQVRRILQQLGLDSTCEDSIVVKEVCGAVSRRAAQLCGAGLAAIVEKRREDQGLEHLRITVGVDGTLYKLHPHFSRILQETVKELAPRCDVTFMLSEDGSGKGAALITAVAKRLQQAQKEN
#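 Incubation: 90 min at room temperature in dark / Material: recombinant HKDC1 (HK5) hexokinase enzyme, produced in-house / Quantity: enzyme 5 µg/mL final / Compound: one dose of 20 µM, 1% DMSO / Reagent: glucose and ATP substrates / Buffer or medium: Tris pH 8.0 buffer with MgCl2, Tween-20, BSA, BME / Technique: resorufin fluorescence at 613 nm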
# PfG6PD confirm = PfG6PD inhibitors, hit retest, confirmation, biochemical, fluorescence intensity, single concentration; recombinant PfGluPho, NADPH-diaphorase-resazurin fluorescence; inhibition, % at 20 µM; AID 504753, 2011; actives 34% (n = 2,400); shares compounds with PfG6PD inh;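 active means inhibition of at least 50% at 20 µM in any single replicate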;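 further: 0% = DMSO with substrate and 100% = DMSO lacking glucose-6-phosphate substrate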
# Diaphorase 10uM = diaphorase inhibitors and chemical oxidizers, confirmation, counter-screen for P. falciparum G6PD inhibitor project, biochemical, fluorescence intensity, 10 µM NADPH; shares compounds with PfG6PD inh; diaphorase-coupled resazurin reduction, NADPH 10 uM; inhibition, % at 20 µM; actives 39% (n = 820); AID 504862, 2011;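 active means average inhibition reaching 50% or more with the compound at 20 µM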;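 further: resorufin red fluorescence formed as diaphorase reduces resazurin using NADPH; 0% = DMSO with enzyme and 100% = DMSO without enzyme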
# Diaphorase 30uM = diaphorase inhibitors and chemical oxidizers, confirmation, counter-screen for P. falciparum G6PD inhibitor project, biochemical, fluorescence intensity, 30 µM NADPH; inhibition, % at 20 µM; shares compounds with PfG6PD inh; Diaphorase/resazurin coupled assay, resorufin fluorescence; actives 29% (n = 820);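 active means inhibition averaging 50% or more, tested at 20 µM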;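 further: 0% = DMSO with enzyme and 100% = DMSO wells lacking diaphorase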
# * = called active by the depositor; nt = no result shown.
SMILES,Diaphorase inh,PfG6PD inh,G6PDH CS,Tb hexokinase,HKDC1 inhibitor,PfG6PD confirm,Diaphorase 10uM,Diaphorase 30uM
O=C1NC(=S)NC(=O)C1=Cc1ccc(Br)s1,nt,65*,nt,nt,6,84*,-24,-16
c1ccc(Nc2ccc3ccccc3c2)cc1,nt,38,nt,nt,12,nt,nt,nt
COc1cc(/C=C/c2nc3ccccc3c(=O)n2-c2ccccc2O)ccc1O,nt,84*,nt,nt,1,39,nt,nt
CC1=C2[C@@H]3OC(=O)[C@H](C)C3CC[C@@]2(C)C=CC1=O (stereo partly drawn),nt,4,nt,nt,7,nt,nt,nt
O=c1[nH]sc2cc(F)ccc12,-2,63*,12,6,-2,53*,-5,-9
O=C1NC(=O)C(=Cc2csc3ccccc23)C(=O)N1,nt,65*,nt,2,3,31,nt,nt
CN1C(=O)C(=Cc2ccccc2Oc2ccc(Cl)c(F)c2)C(=O)N(C)C1=O,10,5,3,-3,7,nt,nt,nt
COC(=O)C1=C(c2cc3ccccc3o2)C[C@@H]2CC[C@H]1N2C(=O)NCc1ccc(F)cc1,nt,9,nt,nt,-1,nt,nt,nt
CC(C)Nc1ccc(Nc2ccccc2)cc1,nt,106*,nt,nt,11,52*,-1,8
CCCN1CCc2cc(O)cc3c2[C@H]1Cc1ccc(O)c(O)c1-3,nt,86*,nt,nt,8,77*,19,30
O=[N+]([O-])c1cccc2c([As](=O)(O)O)cccc12,nt,-12,nt,-18,0,nt,nt,nt
CN1CCc2cc(O)cc3c2[C@H]1Cc1ccc(O)c(O)c1-3,nt,86*,nt,nt,1,83*,25,6
O=C1NC(=S)NC(=O)C1=Cc1c(Cl)cccc1Cl,nt,29,nt,nt,6,nt,nt,nt
CC(C)=CCOc1c2occc2cc2ccc(=O)oc12,26,68*,18,-5,6,45,nt,nt
CC(C)(C)C(=O)OCC12CCC(O1)C1(C)C(=O)OCC21 (stereo not drawn),13,25,21,-4,-11,nt,nt,nt
CCC12CN3CCN(CC(C3)/C1=N/NC(N)=O)C2,9,-23,-1,-9,-3,nt,nt,nt
O=C1NC(=O)C(=Cc2ccc(-c3ccccc3[N+](=O)[O-])o2)C(=O)N1,nt,88*,nt,-30,4,76*,16,5
CCCCn1c(O)c(C(CC)=NCCN2CCCCC2)c(=O)[nH]c1=O,20,0,4,-9,-4,nt,nt,nt
COc1ccc(N2C(=O)/C(=C/c3ccc(C)o3)C(=O)NC2=S)c(OC)c1,nt,20,nt,nt,3,nt,nt,nt
CCN1C(=O)CC(=O)N(CC)C1=S,nt,9,nt,nt,nt,nt,nt,nt
COc1ccc(CC2(CCc3ccccn3)C(=O)NC(=O)N(c3ccccc3C)C2=O)cc1OC (stereo not drawn),nt,8,11,4,-4,nt,nt,nt
COCCNC(=O)c1c(N)n(Cc2ccco2)c2nc3ccccc3nc12,32,60*,6,-21,0,-2,nt,nt
CC1=NN(c2ccccc2)C(=O)C1/C=C1/C(=O)NC(=O)N(c2cccc(C)c2)C1=O (stereo not drawn),25,nt,-3,-6,nt,nt,nt,nt
CNS(=O)(=O)c1ccc(-c2ccc(C=C3C(=O)NC(=O)NC3=O)o2)cc1,nt,81*,nt,nt,3,55*,-12,-16
CNC(=O)Oc1ccc(-c2cn3cc(Cl)ccc3n2)cc1,18,68*,1,-11,0,47,nt,nt
SMILES,Diaphorase inh,PfG6PD inh,G6PDH CS,Tb hexokinase,HKDC1 inhibitor,PfG6PD confirm,Diaphorase 10uM,Diaphorase 30uM
O=C1C=C(N2CC2)c2ccccc2C1=O,nt,100*,nt,nt,nt,72*,54*,63*
NS(=O)(=O)c1ccc(-c2ccc(C=C3C(=O)NC(=O)NC3=O)o2)cc1,nt,78*,nt,nt,2,80*,7,3
CO[C@@H]1C=CC23c4cc5c(cc4CO[C@]2(O)CN(C)[C@H]3C1)OCO5 (stereo partly drawn),nt,-4,nt,nt,-1,nt,nt,nt
CC1(C)OC1COc1c2occc2cc2ccc(=O)oc12 (stereo not drawn),6,6,12,-13,2,nt,nt,nt
N/C(=N\[N+](=O)[O-])N1CCN(C(=O)OC2CCCC2)CC1,nt,-9,nt,nt,-2,nt,nt,nt
CC1=C(O)C(=O)C=C2C1=CC=C1C2(C)CCC2(C)C3CC(C)(C(=O)O)CCC3(C)CCC12C (stereo not drawn),nt,81*,nt,nt,27,71*,-15,-16
O=C1NC(=O)C(=Cc2ccc(-c3cc(Cl)ccc3[N+](=O)[O-])o2)C(=O)N1,27,69*,-4,-11,23,25,nt,nt
